Laboratory results from ChEMBL document CHEMBL1811752, “Synthesis and pharmacological characterization of bicyclic triple reuptake inhibitor 3-aryl octahydrocyclopenta[c]pyrrole analogues” (J Med Chem, 2011).

Tests used:
Cytochrome P450 3A4 = Cytochrome P450 3A4 (Homo sapiens, UniProt P08684); assay: Inhibition of CYP3A4 in human liver microsomes by LC-MS/MS analysis; type: ADME, Microsome
In short: (§1)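 Human liver microsomes incubated with isoform-specific substrates and compound, typically 0.1–25 μM. Metabolite formation read by LC-MS/MS, […]. IC50 calculated from the decrease in metabolite formation relative to vehicle control.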

[1] = Half life in mouse liver microsomes at 3 uM by LC-MS/MS analysis; type: ADME, Microsome
In short: (§2)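 Human or mouse liver microsomes (0.5 mg/mL) incubated with 3 μM compound at 37 °C. Reaction started with NADPH and stopped with methanol containing internal standard. Loss of compound followed over 45 min by LC-MS/MS. Peak area ratio to internal standard plotted against time and the slope of the line taken.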

[2] = biological target: Sodium-dependent dopamine transporter (Homo sapiens, UniProt Q01959); assay: Inhibition of dopamine reuptake at DAT expressed in CHO-K1 cells; type: cell-based
Cytochrome P450 2C9 = Cytochrome P450 2C9 (Homo sapiens, UniProt P11712); assay: Inhibition of CYP2C9 in human liver microsomes by LC-MS/MS analysis; type: ADME, Microsome; in short: as §1
[3] = biological target: Voltage-gated inwardly rectifying potassium channel KCNH2 (Homo sapiens, UniProt Q12809); assay: Inhibition of human ERG expressed in CHO cells by high throughput single cell planar patch clamp method; type: cell-based
CYP1A = biological target: T1, CYP1A (Homo sapiens, UniProt P04798+P05177); assay: Inhibition of CYP1A in human liver microsomes by LC-MS/MS analysis; type: ADME, Microsome; in short: as §1
T1 sequence (P04798 whole entry): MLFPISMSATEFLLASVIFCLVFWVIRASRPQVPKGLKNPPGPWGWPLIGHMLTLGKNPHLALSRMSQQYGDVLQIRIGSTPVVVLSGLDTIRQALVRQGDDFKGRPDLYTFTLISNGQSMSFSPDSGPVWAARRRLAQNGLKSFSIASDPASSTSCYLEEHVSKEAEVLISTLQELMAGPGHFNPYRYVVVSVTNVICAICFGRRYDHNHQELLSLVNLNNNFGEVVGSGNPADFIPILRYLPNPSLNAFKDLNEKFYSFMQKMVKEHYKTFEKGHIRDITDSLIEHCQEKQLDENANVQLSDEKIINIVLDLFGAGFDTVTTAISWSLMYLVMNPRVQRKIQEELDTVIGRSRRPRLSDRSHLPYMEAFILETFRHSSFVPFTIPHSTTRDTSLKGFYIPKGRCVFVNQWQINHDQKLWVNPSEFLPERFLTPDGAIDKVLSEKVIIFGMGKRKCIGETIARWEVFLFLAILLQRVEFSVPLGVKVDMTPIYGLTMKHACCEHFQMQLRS
T1 sequence (P05177 whole entry): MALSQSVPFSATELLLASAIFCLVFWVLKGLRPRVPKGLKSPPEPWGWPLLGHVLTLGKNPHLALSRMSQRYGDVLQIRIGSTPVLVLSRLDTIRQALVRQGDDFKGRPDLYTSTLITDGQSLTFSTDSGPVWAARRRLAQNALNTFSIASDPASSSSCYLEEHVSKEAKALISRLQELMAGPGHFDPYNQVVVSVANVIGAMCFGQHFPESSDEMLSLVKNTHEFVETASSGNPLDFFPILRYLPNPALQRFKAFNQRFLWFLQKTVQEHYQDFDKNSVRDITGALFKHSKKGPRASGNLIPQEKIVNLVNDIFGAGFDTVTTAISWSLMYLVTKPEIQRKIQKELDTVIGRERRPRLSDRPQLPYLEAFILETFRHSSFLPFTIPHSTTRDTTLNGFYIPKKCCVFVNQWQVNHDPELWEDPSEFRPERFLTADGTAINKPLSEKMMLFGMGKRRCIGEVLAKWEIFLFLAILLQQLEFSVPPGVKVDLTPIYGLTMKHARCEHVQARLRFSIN

Cytochrome P450 2D6 = Cytochrome P450 2D6 (Homo sapiens, UniProt P10635); assay: Inhibition of CYP2D6 in human liver microsomes by LC-MS/MS analysis; type: ADME, Microsome; in short: as §1
[4] = Half life in human liver microsomes at 3 uM by LC-MS/MS analysis; type: ADME, Microsome; in short: as §2
[5] = biological target: Sodium-dependent noradrenaline transporter (Homo sapiens, UniProt P23975); assay: Inhibition of norepinephrine reuptake at NET expressed in MDCK cells; type: cell-based
[6] = biological target: Sodium-dependent serotonin transporter (Homo sapiens, UniProt P31645); assay: Inhibition of serotonin reuptake at SERT expressed in HEK293 cells; type: cell-based
Cytochrome P450 2C19 = Cytochrome P450 2C19 (Homo sapiens, UniProt P33261); assay: Inhibition of CYP2C19 in human liver microsomes by LC-MS/MS analysis; type: ADME, Microsome; in short: as §1
Cytochrome P450 2C19, sequence (P33261 whole entry): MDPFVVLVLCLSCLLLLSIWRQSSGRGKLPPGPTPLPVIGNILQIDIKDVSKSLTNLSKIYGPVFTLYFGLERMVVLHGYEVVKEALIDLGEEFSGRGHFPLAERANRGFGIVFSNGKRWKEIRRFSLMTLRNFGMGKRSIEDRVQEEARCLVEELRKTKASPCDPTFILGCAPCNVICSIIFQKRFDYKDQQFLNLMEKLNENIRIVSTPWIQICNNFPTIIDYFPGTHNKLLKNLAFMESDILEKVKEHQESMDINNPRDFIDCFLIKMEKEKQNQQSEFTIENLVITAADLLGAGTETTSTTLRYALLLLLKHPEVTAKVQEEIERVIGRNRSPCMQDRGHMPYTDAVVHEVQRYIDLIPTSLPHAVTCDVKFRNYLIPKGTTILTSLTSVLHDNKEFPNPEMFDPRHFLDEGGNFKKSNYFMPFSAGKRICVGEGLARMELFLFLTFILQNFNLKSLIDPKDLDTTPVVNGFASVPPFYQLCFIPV

Sodium-dependent dopamine transporter, sequence (Q01959 whole entry): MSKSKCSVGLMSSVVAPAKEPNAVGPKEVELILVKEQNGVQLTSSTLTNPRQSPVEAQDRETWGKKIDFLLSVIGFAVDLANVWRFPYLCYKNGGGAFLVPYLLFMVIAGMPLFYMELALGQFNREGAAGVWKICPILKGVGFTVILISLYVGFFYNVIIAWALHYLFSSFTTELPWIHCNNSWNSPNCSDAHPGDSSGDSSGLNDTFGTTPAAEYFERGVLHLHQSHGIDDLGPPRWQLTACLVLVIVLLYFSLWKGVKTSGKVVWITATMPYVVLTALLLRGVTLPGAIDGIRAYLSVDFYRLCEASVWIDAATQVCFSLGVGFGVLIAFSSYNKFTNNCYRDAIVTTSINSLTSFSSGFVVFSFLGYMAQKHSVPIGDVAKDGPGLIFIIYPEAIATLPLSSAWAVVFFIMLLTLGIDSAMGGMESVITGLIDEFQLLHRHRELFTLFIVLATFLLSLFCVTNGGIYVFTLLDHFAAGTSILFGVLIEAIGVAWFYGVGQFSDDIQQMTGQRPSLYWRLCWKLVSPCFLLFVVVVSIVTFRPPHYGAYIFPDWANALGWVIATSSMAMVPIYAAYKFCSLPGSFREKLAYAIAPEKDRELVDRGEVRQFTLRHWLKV
Voltage-gated inwardly rectifying potassium channel KCNH2, sequence (Q12809 whole entry): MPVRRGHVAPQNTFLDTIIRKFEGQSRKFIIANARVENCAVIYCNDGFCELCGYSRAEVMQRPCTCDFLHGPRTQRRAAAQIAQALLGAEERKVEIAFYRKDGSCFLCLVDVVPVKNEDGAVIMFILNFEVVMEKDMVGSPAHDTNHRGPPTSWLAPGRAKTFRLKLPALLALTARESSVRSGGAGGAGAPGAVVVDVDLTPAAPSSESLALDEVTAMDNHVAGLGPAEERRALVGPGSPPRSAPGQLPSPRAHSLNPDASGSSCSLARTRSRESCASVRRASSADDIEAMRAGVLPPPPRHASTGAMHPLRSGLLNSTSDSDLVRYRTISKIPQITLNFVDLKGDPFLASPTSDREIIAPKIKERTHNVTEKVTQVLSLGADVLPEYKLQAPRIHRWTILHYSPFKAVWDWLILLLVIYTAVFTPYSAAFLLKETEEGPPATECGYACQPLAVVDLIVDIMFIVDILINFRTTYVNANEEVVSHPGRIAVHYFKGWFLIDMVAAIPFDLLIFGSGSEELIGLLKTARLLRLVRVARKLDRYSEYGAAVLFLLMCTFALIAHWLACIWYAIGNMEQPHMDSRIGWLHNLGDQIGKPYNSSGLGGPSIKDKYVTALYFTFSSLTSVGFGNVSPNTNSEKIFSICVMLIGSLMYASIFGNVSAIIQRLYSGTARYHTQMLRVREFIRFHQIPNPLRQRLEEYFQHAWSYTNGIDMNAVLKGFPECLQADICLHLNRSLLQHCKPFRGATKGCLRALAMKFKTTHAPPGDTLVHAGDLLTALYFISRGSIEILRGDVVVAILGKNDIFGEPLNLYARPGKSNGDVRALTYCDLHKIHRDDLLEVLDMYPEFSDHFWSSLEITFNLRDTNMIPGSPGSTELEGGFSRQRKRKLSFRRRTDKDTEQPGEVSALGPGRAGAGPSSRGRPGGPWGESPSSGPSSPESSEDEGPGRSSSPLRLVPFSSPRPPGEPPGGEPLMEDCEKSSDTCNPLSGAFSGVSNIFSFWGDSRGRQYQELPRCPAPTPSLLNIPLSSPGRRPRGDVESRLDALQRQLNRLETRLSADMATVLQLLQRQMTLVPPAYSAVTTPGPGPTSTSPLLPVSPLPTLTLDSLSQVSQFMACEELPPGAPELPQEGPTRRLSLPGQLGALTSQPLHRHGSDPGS
Cytochrome P450 2C9, sequence (P11712 whole entry): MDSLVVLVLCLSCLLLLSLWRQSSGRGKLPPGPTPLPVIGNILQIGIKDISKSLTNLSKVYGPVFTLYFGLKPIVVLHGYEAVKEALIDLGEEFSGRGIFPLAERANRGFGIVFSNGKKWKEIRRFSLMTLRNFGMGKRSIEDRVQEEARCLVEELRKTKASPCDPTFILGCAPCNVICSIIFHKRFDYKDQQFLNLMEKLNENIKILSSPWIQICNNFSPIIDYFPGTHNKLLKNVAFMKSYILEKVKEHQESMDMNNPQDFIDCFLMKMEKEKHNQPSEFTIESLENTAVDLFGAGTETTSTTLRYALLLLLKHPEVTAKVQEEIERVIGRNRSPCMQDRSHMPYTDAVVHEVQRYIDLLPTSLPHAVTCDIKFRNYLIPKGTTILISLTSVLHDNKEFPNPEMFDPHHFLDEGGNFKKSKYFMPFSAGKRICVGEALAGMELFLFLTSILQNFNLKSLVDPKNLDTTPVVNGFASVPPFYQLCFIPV
Cytochrome P450 3A4, sequence (P08684 whole entry, canonical isoform): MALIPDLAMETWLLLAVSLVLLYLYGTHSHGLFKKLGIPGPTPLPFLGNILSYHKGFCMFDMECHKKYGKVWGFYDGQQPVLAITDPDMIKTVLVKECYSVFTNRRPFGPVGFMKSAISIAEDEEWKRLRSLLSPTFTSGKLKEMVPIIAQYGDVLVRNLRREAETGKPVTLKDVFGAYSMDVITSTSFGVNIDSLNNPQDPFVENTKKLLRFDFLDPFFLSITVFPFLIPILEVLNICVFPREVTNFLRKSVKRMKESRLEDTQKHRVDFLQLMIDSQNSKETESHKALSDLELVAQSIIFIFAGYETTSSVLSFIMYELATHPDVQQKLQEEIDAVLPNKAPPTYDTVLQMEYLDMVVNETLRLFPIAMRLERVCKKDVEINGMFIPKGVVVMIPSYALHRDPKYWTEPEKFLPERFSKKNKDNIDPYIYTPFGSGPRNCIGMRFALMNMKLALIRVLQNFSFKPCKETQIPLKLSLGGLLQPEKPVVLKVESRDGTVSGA
Sodium-dependent noradrenaline transporter, sequence (P23975 whole entry): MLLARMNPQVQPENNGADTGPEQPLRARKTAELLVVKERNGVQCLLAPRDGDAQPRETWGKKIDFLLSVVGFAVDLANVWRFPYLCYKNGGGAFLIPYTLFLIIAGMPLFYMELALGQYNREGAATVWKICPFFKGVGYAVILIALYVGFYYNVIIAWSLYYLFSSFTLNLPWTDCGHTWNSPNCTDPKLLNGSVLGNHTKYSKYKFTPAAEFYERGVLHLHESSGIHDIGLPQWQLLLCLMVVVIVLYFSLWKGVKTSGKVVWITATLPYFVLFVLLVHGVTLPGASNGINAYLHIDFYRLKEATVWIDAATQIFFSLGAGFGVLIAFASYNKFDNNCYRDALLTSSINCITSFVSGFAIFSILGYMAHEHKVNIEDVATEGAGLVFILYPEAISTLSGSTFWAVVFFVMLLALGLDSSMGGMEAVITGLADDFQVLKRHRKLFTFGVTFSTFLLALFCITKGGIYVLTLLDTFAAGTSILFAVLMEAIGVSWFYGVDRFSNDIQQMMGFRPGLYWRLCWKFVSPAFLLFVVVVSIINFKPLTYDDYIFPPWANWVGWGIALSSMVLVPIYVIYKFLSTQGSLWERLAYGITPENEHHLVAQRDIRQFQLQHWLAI
Cytochrome P450 2D6, sequence (P10635 whole entry): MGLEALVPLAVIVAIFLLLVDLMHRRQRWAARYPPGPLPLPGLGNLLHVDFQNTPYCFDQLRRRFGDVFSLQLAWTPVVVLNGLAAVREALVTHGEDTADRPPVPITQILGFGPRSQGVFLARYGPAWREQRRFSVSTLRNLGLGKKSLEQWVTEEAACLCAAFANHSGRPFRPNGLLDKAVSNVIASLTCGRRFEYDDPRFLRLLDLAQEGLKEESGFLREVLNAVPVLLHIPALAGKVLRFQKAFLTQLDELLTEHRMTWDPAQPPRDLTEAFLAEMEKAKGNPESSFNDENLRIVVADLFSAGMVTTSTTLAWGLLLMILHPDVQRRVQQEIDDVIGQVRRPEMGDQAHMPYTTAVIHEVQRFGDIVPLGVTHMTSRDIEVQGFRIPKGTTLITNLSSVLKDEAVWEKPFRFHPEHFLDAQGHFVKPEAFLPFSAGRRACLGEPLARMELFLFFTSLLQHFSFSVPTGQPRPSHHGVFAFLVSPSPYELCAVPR
Sodium-dependent serotonin transporter, sequence (P31645 whole entry): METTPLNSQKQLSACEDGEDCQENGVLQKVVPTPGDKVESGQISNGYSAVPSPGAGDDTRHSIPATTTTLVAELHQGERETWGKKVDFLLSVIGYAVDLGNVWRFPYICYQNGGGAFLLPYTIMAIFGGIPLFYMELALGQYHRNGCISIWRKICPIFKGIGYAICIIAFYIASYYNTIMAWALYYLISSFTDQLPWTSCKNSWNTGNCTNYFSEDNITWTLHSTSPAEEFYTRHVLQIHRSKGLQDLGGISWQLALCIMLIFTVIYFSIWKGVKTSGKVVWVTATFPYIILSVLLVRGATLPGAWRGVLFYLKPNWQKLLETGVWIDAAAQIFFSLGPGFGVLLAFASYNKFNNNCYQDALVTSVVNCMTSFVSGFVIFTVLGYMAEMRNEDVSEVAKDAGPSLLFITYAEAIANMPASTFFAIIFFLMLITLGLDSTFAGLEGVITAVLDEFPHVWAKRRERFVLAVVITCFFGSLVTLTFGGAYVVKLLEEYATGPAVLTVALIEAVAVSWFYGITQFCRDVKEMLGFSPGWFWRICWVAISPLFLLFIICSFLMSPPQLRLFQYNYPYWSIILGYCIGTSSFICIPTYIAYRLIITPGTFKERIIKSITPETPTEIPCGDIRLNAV

Row | SMILES | IC50 (Cytochrome P450 3A4) [nM] | half-life at 3 µM [1] [min] | IC50 [2] [nM] | IC50 (Cytochrome P450 2C9) [nM] | IC50 [3] [nM] | IC50 (CYP1A) [nM] | IC50 (Cytochrome P450 2D6) [nM] | half-life at 3 µM [4] [min] | IC50 [5] [nM] | IC50 [6] [nM] | IC50 (Cytochrome P450 2C19) [nM]
1 | Clc1ccc([C@@]23CCCC[C@@H]2CNC3)cc1Cl | 12800 | > 300 | 83.2 | > 25000 | 3640 | 6140 | 7930 | > 300 | 204 | 91.2 | > 25000
2 | Clc1ccc([C@]23CCC[C@H]2CNC3)cc1Cl (single isomer, unassigned) | 9170 | 56 | 141 | 4010 | 6400 | 530 | 2470 | 22 | 209 | 501 | 1900
3 | CCN1C[C@@H]2CCCC[C@]2(c2ccc(Cl)c(Cl)c2)C1 (single isomer, unassigned) | > 5000 | 33 | 10 | > 5000 | 4330 | 4230 | 2920 | 55 | 38 | 69.2 | > 25000
4 | c1ccc2cc([C@]34CCC[C@H]3CNC4)ccc2c1 | 2650 | 26 | 33.9 | > 25000 | – | 4130 | 9420 | 25 | 14.1 | 13.5 | > 25000
